Data as given in ChEMBL document CHEMBL4823269, “Acyclic nucleoside phosphonates with 2-aminothiazole base as inhibitors of bacterial and mammalian adenylate cyclases” (Eur J Med Chem, 2021).

Tests used:
J774.A1 = assay: Cytotoxicity against mouse J774.A1 cells assessed as reduction in cell viability at 10 uM measured after 5 hrs by Cell TiterGlo Luminescent assay relative to control; type: cell-based; conditions: j774.a1, 5 h
[1] = Inhibition of Bordetella pertussis ACT by cell free assay
Summary of the method: (§1)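 Run cell-free on the bacterial enzyme, with the phosphono diphosphate forms (nucleoside triphosphate analogues) added directly rather than the bisamide prodrugs; an IC50 was obtained.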

[2] = Inhibition of Bordetella pertussis ACT exposed to mouse J774.A1 cells assessed as inhibition of ACT-induced cAMP accumulation cells pretreated for 5 hrs measured after 30 mins followed by enzyme addition by immunoassay; type: cell-based
[3] = target: T1, Calmodulin-sensitive adenylate cyclase (Bacillus anthracis, UniProt P40136); assay: Inhibition of Bacillus anthracis edema factor by cell free assay; summary of the method: as §1
T1 sequence (P40136 whole entry): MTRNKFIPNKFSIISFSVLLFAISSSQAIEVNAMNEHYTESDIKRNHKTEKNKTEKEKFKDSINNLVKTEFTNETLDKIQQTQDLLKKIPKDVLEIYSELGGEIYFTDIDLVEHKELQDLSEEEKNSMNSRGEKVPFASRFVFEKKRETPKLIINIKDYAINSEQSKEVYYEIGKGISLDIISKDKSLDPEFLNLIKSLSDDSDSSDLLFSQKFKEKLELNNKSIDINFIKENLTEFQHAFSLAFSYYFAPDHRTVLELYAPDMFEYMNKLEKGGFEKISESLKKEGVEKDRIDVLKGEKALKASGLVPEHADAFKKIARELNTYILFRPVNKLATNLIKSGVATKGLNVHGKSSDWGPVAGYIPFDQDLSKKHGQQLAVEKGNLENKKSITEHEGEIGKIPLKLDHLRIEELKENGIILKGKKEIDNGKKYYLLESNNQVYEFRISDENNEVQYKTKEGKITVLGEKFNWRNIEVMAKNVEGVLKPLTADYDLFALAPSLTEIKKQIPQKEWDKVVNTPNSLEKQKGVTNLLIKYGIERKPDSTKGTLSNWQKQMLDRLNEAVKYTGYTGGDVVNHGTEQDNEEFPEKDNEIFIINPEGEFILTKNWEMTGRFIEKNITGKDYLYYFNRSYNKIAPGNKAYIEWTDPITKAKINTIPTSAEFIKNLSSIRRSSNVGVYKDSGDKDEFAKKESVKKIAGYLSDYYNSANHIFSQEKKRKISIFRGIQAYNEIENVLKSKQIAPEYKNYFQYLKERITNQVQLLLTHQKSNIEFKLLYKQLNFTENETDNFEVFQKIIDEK

SMILES	Activity (J774.A1) [%]	IC50 [1] [µM]	IC50 [2] [µM]	IC50 [3] [µM]
CCCCOc1cccc(-c2sc(N)nc2CCOCP(=O)(N[C@@H](Cc2ccccc2)C(=O)OC(C)C)N[C@@H](Cc2ccccc2)C(=O)OC(C)C)c1	35	–	–	–
CNC(=O)c1ccc(-c2sc(N)nc2CCOCP(=O)(O)OP(=O)(O)OP(=O)(O)O)cc1	–	0.0374	–	–
CC(C)OC(=O)[C@H](Cc1ccccc1)NP(=O)(COCCc1nc(N)sc1-c1ccccc1OCc1ccccc1)N[C@@H](Cc1ccccc1)C(=O)OC(C)C	115	–	> 10	–
CC(C)OC(=O)[C@H](Cc1ccccc1)NP(=O)(COCCc1nc(N)sc1-c1cccc(F)c1)N[C@@H](Cc1ccccc1)C(=O)OC(C)C	99	–	–	–
CC(C)Cc1sc(N)nc1-c1ccc(P(=O)(O)OP(=O)(O)OP(=O)(O)O)o1	–	16	–	5.06
Nc1nc(CCOCP(=O)(O)OP(=O)(O)OP(=O)(O)O)c(-c2ccccc2OCc2ccccc2)s1	–	0.184	–	7.81
CC(C)OC(=O)[C@H](Cc1ccccc1)NP(=O)(COCCc1csc(N)n1)N[C@@H](Cc1ccccc1)C(=O)OC(C)C	72	–	> 10	–
Nc1nc(CCOCP(=O)(O)OP(=O)(O)OP(=O)(O)O)c(-c2cccc(OCc3ccccc3)c2)s1	–	0.192	–	–
CC(C)OC(=O)[C@H](Cc1ccccc1)NP(=O)(COCCc1nc(N)sc1-c1cccnc1)N[C@@H](Cc1ccccc1)C(=O)OC(C)C	99	–	2.62	–
CC(C)Oc1ccc(-c2sc(N)nc2CCOCP(=O)(O)OP(=O)(O)OP(=O)(O)O)cc1	–	0.185	–	–
CC(C)Cc1sc(N)nc1-c1ccc(P(=O)(O)N[C@@H](Cc2ccccc2)C(=O)OC(C)C)o1	86	–	14.2	–
CNC(=O)c1cccc(-c2sc(N)nc2CCOCP(=O)(N[C@@H](Cc2ccccc2)C(=O)OC(C)C)N[C@@H](Cc2ccccc2)C(=O)OC(C)C)c1	106	–	8.45	–
Nc1nc(CCOCP(=O)(O)OP(=O)(O)OP(=O)(O)O)c(-c2cccc(F)c2)s1	–	0.313	–	–
CNC(=O)c1ccc(-c2sc(N)nc2CCOCP(=O)(N[C@@H](Cc2ccccc2)C(=O)OC(C)C)N[C@@H](Cc2ccccc2)C(=O)OC(C)C)cc1	99	–	–	–
CC(C)OC(=O)[C@H](Cc1ccccc1)NP(=O)(COCc1csc(N)n1)N[C@@H](Cc1ccccc1)C(=O)OC(C)C	83	–	> 10	–
COc1ccc(-c2sc(N)nc2CCOCP(=O)(N[C@@H](Cc2ccccc2)C(=O)OC(C)C)N[C@@H](Cc2ccccc2)C(=O)OC(C)C)c(C)c1	57	–	1.16	–
CNS(=O)(=O)c1cccc(-c2sc(N)nc2CCOCP(=O)(N[C@@H](Cc2ccccc2)C(=O)OC(C)C)N[C@@H](Cc2ccccc2)C(=O)OC(C)C)c1	99	–	–	–
CC(C)Cc1sc(N)nc1-c1ccc(P(=O)(NC(Cc2ccccc2)C(=O)OC(C)C)N[C@@H](Cc2ccccc2)C(=O)OC(C)C)o1 (stereo not given in full)	88	–	2.12	–
CC(C)OC(=O)[C@H](Cc1ccccc1)NP(=O)(COCCc1nc(N)sc1-c1cccc(OCc2ccccc2)c1)N[C@@H](Cc1ccccc1)C(=O)OC(C)C	72	–	–	–
CC(C)OC(=O)[C@H](Cc1ccccc1)NP(=O)(COCCc1nc(N)sc1-c1ccc(OC(C)C)cc1)N[C@@H](Cc1ccccc1)C(=O)OC(C)C	81	–	–	–
CNS(=O)(=O)c1ccc(-c2sc(N)nc2CCOCP(=O)(N[C@@H](Cc2ccccc2)C(=O)OC(C)C)N[C@@H](Cc2ccccc2)C(=O)OC(C)C)cc1	94	–	> 10	–
CC(C)OC(=O)[C@H](Cc1ccccc1)NP(=O)(COCCn1cnc2c(N)ncnc21)N[C@@H](Cc1ccccc1)C(=O)OC(C)C	93	–	0.15	–
CC(C)OC(=O)[C@H](Cc1ccccc1)NP(=O)(COCCc1nc(N)sc1-c1ccccc1)N[C@@H](Cc1ccccc1)C(=O)OC(C)C	112	–	–	–
CC(C)OC(=O)[C@H](Cc1ccccc1)NP(=O)(COCc1nc(N)sc1-c1ccccc1)N[C@@H](Cc1ccccc1)C(=O)OC(C)C	54	–	4.68	–
CC(C)OC(=O)[C@H](Cc1ccccc1)NP(=O)(COCCc1nc(N)sc1-c1cccc(OC(C)C)c1)N[C@@H](Cc1ccccc1)C(=O)OC(C)C	44	–	1.72	–
CC(C)OC(=O)[C@H](Cc1ccccc1)NP(=O)(COCCc1nc(N)sc1Sc1ccccc1)N[C@@H](Cc1ccccc1)C(=O)OC(C)C	36	–	0.93	–
COc1cc(OC)cc(-c2sc(N)nc2CCOCP(=O)(N[C@@H](Cc2ccccc2)C(=O)OC(C)C)N[C@@H](Cc2ccccc2)C(=O)OC(C)C)c1	86	–	1.43	–
Nc1ncnc2c1ncn2CCOCP(=O)(O)OP(=O)(O)OP(=O)(O)O [ADEFOVIR DIPHOSPHATE]	–	0.0178	–	0.036
